Reference: publication PMC6176371 (Oncology Letters, 2018)
“Also recorded” adds a separate entry of the source. Where two headings read alike, the source gives them in different places. One block for each compound: values may come before it.

Assays:
KB/VCR cells = test: cells; type: cell-based; details: Homo sapiens, read-out: IC50 ± SD
KB cells = test: cells; type: cell-based; details: Homo sapiens, read-out: IC50 ± SD
heart tissues = test: TUNEL assay of heart tissues; type: in vivo; details: male and female Balb/c mice
Outline: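 Heart tissue came from the 3-week mouse study: vehicle; test compound 100 mg/kg gavage twice weekly; ADM 20 mg/kg i.p. on day 6; combination. Paraffin sections (4 µm) were stained with an in situ TUNEL kit, and positive cells were counted in three random fields per slide by light microscopy. Percent apoptotic cells was compared by one-way ANOVA with Dunnett's test.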

CYP2C8 = molecular target: T1, CYP2C8 (Homo sapiens, UniProt P10632); test: CYP inhibition in pooled human liver microsomes, CYP2C8; type: biochemical; details: CYP2C8, Amodiaquine N-deethylation
T1 sequence (P10632 1-490): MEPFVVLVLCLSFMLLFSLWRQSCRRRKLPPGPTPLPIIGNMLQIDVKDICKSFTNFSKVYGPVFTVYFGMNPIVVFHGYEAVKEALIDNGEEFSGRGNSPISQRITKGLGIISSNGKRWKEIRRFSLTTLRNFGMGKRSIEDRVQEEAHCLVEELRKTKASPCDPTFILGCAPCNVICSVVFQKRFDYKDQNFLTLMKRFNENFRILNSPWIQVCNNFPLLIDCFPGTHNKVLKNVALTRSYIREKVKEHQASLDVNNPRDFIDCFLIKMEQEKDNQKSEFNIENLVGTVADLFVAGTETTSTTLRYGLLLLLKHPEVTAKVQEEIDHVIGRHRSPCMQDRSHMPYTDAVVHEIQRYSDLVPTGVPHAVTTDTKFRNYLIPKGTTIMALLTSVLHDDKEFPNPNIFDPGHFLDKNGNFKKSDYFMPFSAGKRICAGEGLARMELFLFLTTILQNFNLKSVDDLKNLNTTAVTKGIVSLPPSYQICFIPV

CYP3A4 = CYP3A4 (Homo sapiens, UniProt P08684); test: CYP inhibition in pooled human liver microsomes, CYP3A4; type: biochemical
CYP3A4, sequence (P08684 whole entry): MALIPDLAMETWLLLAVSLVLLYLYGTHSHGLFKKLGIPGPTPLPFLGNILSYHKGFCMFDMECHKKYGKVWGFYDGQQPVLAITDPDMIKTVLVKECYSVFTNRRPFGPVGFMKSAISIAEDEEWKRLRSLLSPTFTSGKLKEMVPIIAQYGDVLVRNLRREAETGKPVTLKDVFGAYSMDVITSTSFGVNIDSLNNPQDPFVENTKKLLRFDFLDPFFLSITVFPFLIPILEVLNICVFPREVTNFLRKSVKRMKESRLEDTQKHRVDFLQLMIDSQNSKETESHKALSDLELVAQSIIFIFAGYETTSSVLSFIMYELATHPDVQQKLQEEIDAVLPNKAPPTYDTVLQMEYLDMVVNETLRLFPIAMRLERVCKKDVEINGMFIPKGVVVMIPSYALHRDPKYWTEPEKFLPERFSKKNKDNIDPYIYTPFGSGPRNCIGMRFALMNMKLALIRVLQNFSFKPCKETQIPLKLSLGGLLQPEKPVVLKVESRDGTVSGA

CYP2C9 = CYP2C9 (Homo sapiens, UniProt P11712); test: CYP inhibition in pooled human liver microsomes, CYP2C9; type: biochemical
CYP2C9, sequence (P11712 whole entry): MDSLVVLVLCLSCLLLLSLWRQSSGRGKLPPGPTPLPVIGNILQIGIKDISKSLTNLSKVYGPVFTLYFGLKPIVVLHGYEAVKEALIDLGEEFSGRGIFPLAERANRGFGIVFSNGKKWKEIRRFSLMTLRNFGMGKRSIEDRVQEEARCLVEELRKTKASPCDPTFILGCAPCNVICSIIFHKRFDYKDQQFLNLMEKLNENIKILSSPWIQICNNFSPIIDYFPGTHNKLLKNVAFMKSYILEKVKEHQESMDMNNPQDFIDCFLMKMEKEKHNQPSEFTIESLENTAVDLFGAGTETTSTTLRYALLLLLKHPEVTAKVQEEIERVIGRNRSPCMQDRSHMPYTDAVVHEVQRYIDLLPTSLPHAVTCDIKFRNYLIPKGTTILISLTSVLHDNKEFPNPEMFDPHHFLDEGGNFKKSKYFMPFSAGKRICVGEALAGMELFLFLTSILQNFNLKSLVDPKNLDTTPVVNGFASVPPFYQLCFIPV

Balb/c mice = test: Maximum tolerant dosage, single high-dose PPD12; type: in vivo; details: 1 g/kg PPD12
Outline: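 Single oral gavage of test compound at 1 g/kg to Balb/c mice to assess tolerability of a single high dose.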

[1] = Pharmacokinetic study, oral and i.v. administration; type: in vivo, SD rats
Outline: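 Adult male SD rats got a single 10 mg/kg dose by tail-vein injection or oral gavage. Blood was drawn from three rats predose and at 0.083–24 h; plasma was frozen at −80°C. Plasma was deproteinized with methanol containing 250 nM internal standard for LC/MS/MS. PK parameters came from a noncompartmental i.v.-bolus model.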

CYP1A2 = molecular target: T2, CYP1A2 (Homo sapiens, UniProt P05177); test: CYP inhibition in pooled human liver microsomes, CYP1A2; type: biochemical
T2 sequence (P05177 1-516): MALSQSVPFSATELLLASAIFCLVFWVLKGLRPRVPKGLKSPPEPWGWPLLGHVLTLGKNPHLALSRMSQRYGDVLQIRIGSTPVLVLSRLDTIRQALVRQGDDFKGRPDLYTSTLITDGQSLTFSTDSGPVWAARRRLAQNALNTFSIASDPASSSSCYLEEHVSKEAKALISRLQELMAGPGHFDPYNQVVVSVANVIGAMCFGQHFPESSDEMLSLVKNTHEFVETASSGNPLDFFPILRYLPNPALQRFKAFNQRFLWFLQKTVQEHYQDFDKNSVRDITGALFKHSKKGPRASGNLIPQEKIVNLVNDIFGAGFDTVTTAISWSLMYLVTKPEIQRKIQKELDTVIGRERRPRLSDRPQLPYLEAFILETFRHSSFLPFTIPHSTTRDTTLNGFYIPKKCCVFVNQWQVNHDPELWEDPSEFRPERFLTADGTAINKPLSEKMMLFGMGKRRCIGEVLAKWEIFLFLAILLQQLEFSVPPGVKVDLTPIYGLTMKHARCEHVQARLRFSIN

CYP2B6 = molecular target: T3, CYP2B6 (Homo sapiens, UniProt P20813); test: CYP inhibition in pooled human liver microsomes, CYP2B6; type: biochemical; details: CYP2B6, Bupropion hydroxylation
T3 sequence (P20813 1-491): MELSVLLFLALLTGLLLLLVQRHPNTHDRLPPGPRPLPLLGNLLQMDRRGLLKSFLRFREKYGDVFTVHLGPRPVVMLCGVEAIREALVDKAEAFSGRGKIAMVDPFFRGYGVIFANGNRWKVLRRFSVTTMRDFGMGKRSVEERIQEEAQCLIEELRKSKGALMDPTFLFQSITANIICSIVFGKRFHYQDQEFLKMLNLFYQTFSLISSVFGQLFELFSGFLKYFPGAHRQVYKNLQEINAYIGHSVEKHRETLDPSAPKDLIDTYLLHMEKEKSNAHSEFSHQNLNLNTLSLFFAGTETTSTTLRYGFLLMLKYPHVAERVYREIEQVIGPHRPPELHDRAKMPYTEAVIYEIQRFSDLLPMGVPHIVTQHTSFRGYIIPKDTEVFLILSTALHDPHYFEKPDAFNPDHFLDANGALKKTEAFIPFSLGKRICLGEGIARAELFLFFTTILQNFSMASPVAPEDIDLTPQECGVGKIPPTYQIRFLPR

CYP2D6 = CYP2D6 (Homo sapiens, UniProt P10635); test: CYP inhibition in pooled human liver microsomes, CYP2D6; type: biochemical; details: CYP2D6, Dextromethorphandextrorphan
CYP2D6, sequence (P10635 whole entry): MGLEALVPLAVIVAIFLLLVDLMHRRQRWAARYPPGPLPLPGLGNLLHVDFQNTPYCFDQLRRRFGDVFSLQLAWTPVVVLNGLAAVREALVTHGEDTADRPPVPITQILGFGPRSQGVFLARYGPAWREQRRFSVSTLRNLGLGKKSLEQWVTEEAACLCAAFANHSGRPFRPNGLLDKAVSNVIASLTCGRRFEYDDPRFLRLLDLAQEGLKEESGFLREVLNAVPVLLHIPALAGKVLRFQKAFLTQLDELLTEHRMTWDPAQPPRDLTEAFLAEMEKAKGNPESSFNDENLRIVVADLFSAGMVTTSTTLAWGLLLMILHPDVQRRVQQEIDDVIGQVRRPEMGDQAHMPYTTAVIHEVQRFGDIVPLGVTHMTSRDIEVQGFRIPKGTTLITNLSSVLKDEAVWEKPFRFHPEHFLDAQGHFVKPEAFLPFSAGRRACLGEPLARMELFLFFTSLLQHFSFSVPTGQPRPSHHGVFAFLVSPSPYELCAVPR

CYP2C19 = CYP2C19 (Homo sapiens, UniProt P33261); details: CYP2C19, S-mephenytoin4′-hydroxylation, human liver microsomes
CYP2C19, sequence (P33261 whole entry): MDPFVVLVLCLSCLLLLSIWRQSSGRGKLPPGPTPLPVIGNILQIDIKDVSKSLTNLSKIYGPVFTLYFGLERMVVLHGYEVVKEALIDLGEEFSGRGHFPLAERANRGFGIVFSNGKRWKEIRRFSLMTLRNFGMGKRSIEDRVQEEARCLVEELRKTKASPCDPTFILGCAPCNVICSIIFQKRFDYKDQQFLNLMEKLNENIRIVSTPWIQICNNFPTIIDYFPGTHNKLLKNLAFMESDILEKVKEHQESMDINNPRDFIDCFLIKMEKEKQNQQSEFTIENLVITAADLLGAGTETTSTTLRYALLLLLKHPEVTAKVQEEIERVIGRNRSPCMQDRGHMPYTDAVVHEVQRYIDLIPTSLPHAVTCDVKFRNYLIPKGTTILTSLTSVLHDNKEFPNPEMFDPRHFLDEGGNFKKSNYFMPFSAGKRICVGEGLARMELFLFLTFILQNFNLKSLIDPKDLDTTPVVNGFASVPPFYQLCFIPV

IC50 (KB/VCR cells; 24 h): 151 µM
IC50 (KB/VCR cells; 48 h): 4.78 µM
IC50 (KB/VCR cells; 72 h): 1.52 µM
IC50 (KB/VCR cells; 96 h): 1.19 µM
IC50 (KB cells; 24 h): 2380 nM
IC50 (KB cells; 48 h): 390 nM
IC50 (KB cells; 72 h): 71.3 nM
IC50 (KB cells; 96 h): 35.1 nM
SMILES: COc1cccc2c1C(=O)c1c(O)c3c(c(O)c1C2=O)C[C@@](O)(C(=O)CO)C[C@@H]3O[C@H]1C[C@H](N)[C@H](O)[C@H](C)O1 [ADM, Adriamycin]
apoptotic cells in heart tissues (TUNEL) compared to the control group (heart tissues): significant increase in apoptosis

SMILES: CC1(C)[C@@H](O)CC[C@]2(C)[C@H]3C[C@@H](O)[C@@H]4[C@@H]([C@@](C)(O)CCCNCc5ccccc5)CC[C@@]4(C)[C@]3(C)CC[C@@H]12 [PPD12]
IC50 (CYP2C8): 9.57 µM
IC50 (CYP3A4; CYP3A4, Midazolam 1′-hydroxylation): 1.03 µM
IC50 (CYP3A4; CYP3A4, Testosterone 6-β-hydroxylation): 8.43 µM
IC50 (CYP2C9; CYP2C9, Diclofenac4′-hydroxylation): > 33 µM
inhibition of CYP2C9-mediated diclofenac4′-hydroxylation (CYP2C9; at 33 µM): negligible inhibition
lethal effects / tolerability of a single high dosage (Balb/c mice): did not observe any lethal effects; also recorded: well tolerated
oral absolute bioavailability ([1]; male SD rats, 10 mg/kg oral vs i.v.): 114.41±22.24%
bioavailability by oral administration ([1]; mouse model (so in the source)): ~100%
IC50 (CYP1A2; CYP1A2, Phenacetin 0-deethylation): > 33 µM
inhibition of CYP1A2-mediated phenacetin 0-deethylation (CYP1A2; at 33 µM): negligible inhibition
IC50 (CYP2B6): 2210 nM
IC50 (CYP2D6): 11.8 µM
apoptotic cells in heart tissues (TUNEL) compared to the control group (heart tissues): no obvious difference in apoptotic cells
IC50 (CYP2C19): 15 µM
